Results published in ChEMBL document CHEMBL2440064, “Synthesis and biological evaluation of 2-amino-5-aryl-3-benzylthiopyridine scaffold based potent c-Met inhibitors” (Bioorg Med Chem, 2013).
The source made the active and inactive calls. The calls are words filed in the database; no cut-off is given here.

Tests used:
[1] = target: Epidermal growth factor receptor (Homo sapiens, UniProt P00533); assay: Inhibition of EGFR (unknown origin) using poly (Glu, Tyr) 4:1 as substrate after 60 mins by ELISA
Epidermal growth factor receptor, sequence (P00533 whole entry): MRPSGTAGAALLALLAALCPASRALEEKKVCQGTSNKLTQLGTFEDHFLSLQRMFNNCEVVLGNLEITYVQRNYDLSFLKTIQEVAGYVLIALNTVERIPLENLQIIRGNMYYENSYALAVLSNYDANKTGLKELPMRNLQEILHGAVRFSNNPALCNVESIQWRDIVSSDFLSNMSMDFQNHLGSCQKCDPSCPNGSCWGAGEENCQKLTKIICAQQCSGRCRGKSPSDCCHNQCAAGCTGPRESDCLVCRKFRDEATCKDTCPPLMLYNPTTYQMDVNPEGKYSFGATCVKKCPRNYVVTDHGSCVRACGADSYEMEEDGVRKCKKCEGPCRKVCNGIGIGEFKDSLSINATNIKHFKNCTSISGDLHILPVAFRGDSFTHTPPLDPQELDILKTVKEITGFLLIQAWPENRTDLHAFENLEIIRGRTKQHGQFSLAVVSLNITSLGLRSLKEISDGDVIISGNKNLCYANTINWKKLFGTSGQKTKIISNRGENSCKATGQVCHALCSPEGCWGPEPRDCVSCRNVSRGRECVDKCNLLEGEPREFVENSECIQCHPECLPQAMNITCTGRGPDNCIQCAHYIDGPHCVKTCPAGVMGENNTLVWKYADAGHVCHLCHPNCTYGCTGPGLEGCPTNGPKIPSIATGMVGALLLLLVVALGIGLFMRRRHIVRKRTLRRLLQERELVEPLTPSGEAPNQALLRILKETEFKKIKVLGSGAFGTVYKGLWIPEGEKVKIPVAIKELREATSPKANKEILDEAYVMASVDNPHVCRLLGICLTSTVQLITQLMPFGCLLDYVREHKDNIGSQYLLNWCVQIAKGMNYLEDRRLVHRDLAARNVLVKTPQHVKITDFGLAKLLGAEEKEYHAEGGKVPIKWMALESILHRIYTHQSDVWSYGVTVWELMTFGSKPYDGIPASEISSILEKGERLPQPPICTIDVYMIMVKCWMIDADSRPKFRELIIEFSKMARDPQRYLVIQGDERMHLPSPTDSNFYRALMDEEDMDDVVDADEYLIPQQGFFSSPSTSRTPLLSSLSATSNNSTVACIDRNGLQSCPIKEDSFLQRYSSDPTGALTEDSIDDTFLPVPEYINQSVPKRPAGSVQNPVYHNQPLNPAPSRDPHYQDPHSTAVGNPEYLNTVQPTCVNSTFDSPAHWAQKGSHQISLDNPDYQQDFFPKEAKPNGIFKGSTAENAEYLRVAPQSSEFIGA
In short: (§1)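 ELISA on wells precoated with 20 µg/mL poly(Glu,Tyr)4:1. Purified kinase with 10 µmol/L ATP in 50 mM HEPES pH 7.4, 50 mM MgCl₂, 0.5 mM MnCl₂, 0.2 mM Na₃VO₄, 1 mM DTT; 1% DMSO vehicle. 60 min at 37°C. Phosphotyrosine detected with PY99 antibody, then HRP anti-mouse IgG and o-phenylenediamine/H₂O₂, A490. Inhibition = [1−(A490/A490 control)]×100%; IC50 from curves.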

[2] = target: Ephrin type-B receptor 2 (Homo sapiens, UniProt P29323); assay: Inhibition of EPHB2 (unknown origin) using poly (Glu, Tyr) 4:1 as substrate after 60 mins by ELISA; in short: as §1
Ephrin type-B receptor 2, sequence (P29323 whole entry): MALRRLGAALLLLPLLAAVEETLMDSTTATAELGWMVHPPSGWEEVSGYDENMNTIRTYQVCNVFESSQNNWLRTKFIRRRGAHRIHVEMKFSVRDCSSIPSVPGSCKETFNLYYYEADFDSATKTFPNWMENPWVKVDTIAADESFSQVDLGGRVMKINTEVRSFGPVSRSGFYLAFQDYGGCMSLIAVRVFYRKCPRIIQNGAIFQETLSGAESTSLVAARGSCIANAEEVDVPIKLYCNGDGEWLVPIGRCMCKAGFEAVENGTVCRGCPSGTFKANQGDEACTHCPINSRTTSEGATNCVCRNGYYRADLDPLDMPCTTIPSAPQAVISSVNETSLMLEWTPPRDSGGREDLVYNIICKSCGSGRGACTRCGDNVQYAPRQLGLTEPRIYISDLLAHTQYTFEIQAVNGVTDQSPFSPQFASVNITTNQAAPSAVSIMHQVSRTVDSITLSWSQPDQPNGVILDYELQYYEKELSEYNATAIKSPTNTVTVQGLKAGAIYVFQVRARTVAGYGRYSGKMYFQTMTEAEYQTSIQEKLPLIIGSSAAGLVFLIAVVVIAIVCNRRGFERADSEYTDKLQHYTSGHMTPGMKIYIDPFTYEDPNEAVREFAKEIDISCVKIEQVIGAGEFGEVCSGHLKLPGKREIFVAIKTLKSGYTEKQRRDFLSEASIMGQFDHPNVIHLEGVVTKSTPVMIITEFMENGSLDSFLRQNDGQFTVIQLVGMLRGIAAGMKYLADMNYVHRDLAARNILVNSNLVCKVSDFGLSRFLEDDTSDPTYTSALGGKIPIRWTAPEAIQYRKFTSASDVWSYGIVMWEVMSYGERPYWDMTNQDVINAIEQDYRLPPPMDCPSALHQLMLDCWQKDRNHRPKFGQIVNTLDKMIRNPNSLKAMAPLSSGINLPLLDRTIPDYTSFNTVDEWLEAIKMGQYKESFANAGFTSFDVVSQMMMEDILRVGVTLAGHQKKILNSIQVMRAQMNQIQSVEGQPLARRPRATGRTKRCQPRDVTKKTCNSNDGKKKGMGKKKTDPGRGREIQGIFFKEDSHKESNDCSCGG

[3] = target: Hepatocyte growth factor receptor (Homo sapiens, UniProt P08581); assay: Inhibition of c-Met in human SNU5 cells assessed as inhibition of p44/42 phosphorylation at 0.16 to 20 uM after 2 hrs by Western blotting analysis; assay type: cell-based; details: SNU-5
Hepatocyte growth factor receptor, sequence (P08581 whole entry): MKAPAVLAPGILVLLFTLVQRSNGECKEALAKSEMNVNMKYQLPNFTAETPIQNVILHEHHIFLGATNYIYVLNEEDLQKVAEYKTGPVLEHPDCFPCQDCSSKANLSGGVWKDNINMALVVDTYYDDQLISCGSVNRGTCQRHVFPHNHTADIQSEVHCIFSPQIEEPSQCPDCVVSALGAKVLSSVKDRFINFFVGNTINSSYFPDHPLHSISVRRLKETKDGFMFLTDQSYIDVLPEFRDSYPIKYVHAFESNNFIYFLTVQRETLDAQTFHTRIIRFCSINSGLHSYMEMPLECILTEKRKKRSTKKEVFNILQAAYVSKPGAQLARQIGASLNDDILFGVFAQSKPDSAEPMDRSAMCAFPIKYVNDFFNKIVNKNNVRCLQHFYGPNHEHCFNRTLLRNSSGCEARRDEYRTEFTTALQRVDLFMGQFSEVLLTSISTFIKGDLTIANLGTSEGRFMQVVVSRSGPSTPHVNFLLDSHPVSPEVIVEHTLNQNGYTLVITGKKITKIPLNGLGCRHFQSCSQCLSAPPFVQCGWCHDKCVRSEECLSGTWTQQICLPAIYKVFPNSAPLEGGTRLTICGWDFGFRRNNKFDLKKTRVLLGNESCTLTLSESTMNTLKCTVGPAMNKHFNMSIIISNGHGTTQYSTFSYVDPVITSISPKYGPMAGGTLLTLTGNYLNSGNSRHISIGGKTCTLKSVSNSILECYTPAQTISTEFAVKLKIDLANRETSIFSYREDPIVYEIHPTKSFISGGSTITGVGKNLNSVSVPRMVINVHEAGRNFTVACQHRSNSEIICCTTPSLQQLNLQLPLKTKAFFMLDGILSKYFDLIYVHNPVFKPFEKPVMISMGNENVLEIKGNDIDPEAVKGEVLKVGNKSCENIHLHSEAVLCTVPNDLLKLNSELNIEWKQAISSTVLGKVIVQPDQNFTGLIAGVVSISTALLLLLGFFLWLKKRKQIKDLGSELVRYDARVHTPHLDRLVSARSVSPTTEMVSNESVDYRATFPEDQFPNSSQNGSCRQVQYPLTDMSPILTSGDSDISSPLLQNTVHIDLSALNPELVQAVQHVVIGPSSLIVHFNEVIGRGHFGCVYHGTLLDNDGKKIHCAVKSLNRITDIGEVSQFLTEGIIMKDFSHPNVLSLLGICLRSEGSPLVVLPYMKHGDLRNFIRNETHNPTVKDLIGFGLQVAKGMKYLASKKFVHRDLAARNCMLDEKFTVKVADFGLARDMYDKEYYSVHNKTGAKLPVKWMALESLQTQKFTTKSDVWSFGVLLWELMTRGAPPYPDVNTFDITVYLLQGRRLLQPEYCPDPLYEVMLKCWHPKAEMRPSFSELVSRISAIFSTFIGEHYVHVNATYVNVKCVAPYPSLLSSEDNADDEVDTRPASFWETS
In short: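 Cells grown to exponential phase, treated with compound 2 h at 37°C, lysed in 1× SDS sample buffer, resolved on 10% SDS-PAGE and transferred to nitrocellulose for immunoblotting.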

[4] = system: NCI-H661; assay: Antiproliferative activity against human NCI-H661 cells after 72 hrs; details: NCI-H661, 72 h

C[C@@H](Sc1cc(-c2cnn(C3CCNCC3)c2)cnc1N)c1c(Cl)ccc(F)c1Cl
IC50 [1]: > 1 µM | IC50 [2]: > 1 µM | inhibition [3]: Active | IC50 [4]: 16.2 µM
